High-throughput results deposited in PubChem by PCMD.
FXIIa inh 1536 – blocks human coagulation factor XIIa protease activity; P00748; purified FXIIa, Boc-QGR-AMC fluorogenic substrate, 2 h; inhibition, % at 5 µM; actives 0.3% (n = 220,000); in the data active = inhibition above about 40%;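 note: 0% = enzyme with no compound and 100% = blank without enzyme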
Thrombin inh – blocks human thrombin protease activity. alpha-thrombin, Boc-VPR-AMC fluorogenic substrate cleavage. AID 1046. inhibition, % at 5 µM. actives 0.26% (n = 220,000). P00734;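 active = inhibition at or above 40%; inactive = inhibition below 40%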;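 note: 0% = enzyme with no compound and 100% = wells without enzyme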
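System – human alpha-thrombin · Medium – pH 7.5 Tris (50 mM) with NaCl 150 mM, Tween 20 0.05% · Compound – single-point dosing at 5 µM, 0.2% DMSO · Incubation – enzyme reaction carried out at room temperature · Technique – fluorescence of released AMC, ex 355 nm, em 460 nm · Read-out basis – % inhibition of thrombin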
FXIa inh – factor XIa (human) inhibition. purified FXIa, Boc-Glu-Ala-Arg-AMC fluorogenic substrate. inhibition, % at 5 µM. actives 0.14% (n = 220,000). AID 798;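 active = inhibition of at least 40%; inactive = inhibition below 40%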;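 note: fluorescence of freed AMC excited at 355 nm; 0% = enzyme without compound and 100% = no enzyme blank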
KLK5 inh – blocks human kallikrein 5 protease activity; AID 873; Q9Y337; inhibition, % at 5 µM; recombinant hK5, fluorogenic AMC substrate cleavage; actives 0.59% (n = 210,000);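 active = inhibition of 40% or more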;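 note: 0% = enzyme controls without compound and 100% = no-enzyme blanks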
Target sequence (Q9Y337 67-293 limits assumed): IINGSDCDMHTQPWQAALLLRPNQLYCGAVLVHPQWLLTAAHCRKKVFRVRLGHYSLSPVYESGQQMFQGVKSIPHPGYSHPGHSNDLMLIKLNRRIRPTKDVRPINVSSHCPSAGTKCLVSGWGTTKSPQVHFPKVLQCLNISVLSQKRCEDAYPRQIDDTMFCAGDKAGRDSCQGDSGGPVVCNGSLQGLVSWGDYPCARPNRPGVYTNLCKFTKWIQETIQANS
The depositor's hits bear a star. Rows were chosen to be rich in hits. Some 1% of all compounds tested hit in one or more screens of this group.

SMILES	FXIIa inh 1536	Thrombin inh	FXIa inh	KLK5 inh
CC(C)OCCCNS(=O)(=O)c1ccc2c(c1)oc(=O)n2C	21	14	16	42*
O=C1c2oc3ccccc3c(=O)c2C(c2cccc(F)c2)N1CCCO (stereo not given)	51*	-2	-7	-3
CC(NC(=O)C1CCC(CNS(=O)(=O)c2ccccc2)CC1)c1ccc2c(c1)OCCO2 (stereo not given)	1	-14	-13	-6
Nc1ccnn1Cc1cccs1	43*	22	8	79*
COCCCNC(=O)c1c(N)n(-c2ccc3c(c2)OCO3)c2nc3ccccc3nc12	-11	0	-9	105*
O=C(CSc1nc(-c2ccccc2)nn1C(=O)c1ccccc1)Nc1cccc([N+](=O)[O-])c1	11	57*	-2	16
CC12CCC(c3n[nH]c(=S)nc31)C2(C)C (stereo not given)	13	1	1	-5
O=C(NCc1ccco1)c1scc2c1OCCO2	43*	0	14	6
CC(C)CC(=O)N1CCN(S(=O)(=O)c2ccc3ccccc3c2)CC1	-15	1	2	-2
O=S(=O)(Cc1ccco1)Cc1nc(-c2ccc(Cl)cc2)cs1	15	-3	2	-4
O=C(O)CC(NC(=O)Cc1ccccc1)c1cc([N+](=O)[O-])ccc1Cl (stereo not given)	6	5	-1	-7
Nc1nnc(CSCc2ccc(Cl)cc2)s1	14	0	6	-10
Cc1ccc(S(=O)(=O)n2nc(C)cc2C)cc1	1	27	1	43*
CCN1CCN(C(=O)CN2C(=O)c3cccc4cccc2c34)CC1	13	1	5	4
CC(Nc1nc2ncn(Cc3ccccc3)c2c(=O)[nH]1)C(=O)O (stereo not given)	24	62*	11	17
CC[C@@H]1CC=C[C@H]2[C@H]1C(=O)N(Cc1ccccc1)[C@H]2c1ccc2ccccc2c1	16	8	4	10
CS(=O)(=O)Nc1cccc(C(=O)CC2(O)C(=O)Nc3ccccc32)c1 (stereo not given)	14	4	1	-16
COC(=O)CON1C(=O)c2ccccc2C1=O	4	-9	0	-21
COc1ccc([N+](=O)[O-])cc1NC(=O)CC1SC(=Nc2cccc(C)c2C)N(/N=C/c2cccc(OC)c2OC)C1=O (stereo not given)	22	21	102*	-3
CC(=O)N1C=Cc2c(c(C)c3c([nH]c4ccccc43)c2C)C1	5	2	-2	1
OC1(c2ccc(F)cc2)CCN(Cc2nnnn2Cc2cccs2)CC1	11	61*	2	36
COc1cc(/C=N/O)ccc1OCc1ccc(C(=O)O)cc1	8	-3	10	-27
Cc1ccc(C)c(S(=O)(=O)NCCCN2CCOCC2)c1	24	42*	31	33
CCN(CC)C(=O)C1=C(C)Nc2ncnn2C1c1cccnc1 (stereo not given)	6	-6	5	3
Cc1ccccc1NC(=O)c1ccc(NC(=O)C2CC(=O)OC23CCCCC3)cc1 (stereo not given)	17	64*	31	15
SMILES	FXIIa inh 1536	Thrombin inh	FXIa inh	KLK5 inh
CCN(CC)C(=O)CSc1nnc(CNc2ccc(F)cc2)o1	6	-1	-3	1
O=C(CSc1nnc(Cn2nnc(-c3ccccc3)n2)n1-c1ccccc1)Nc1ccc(F)cc1	6	69*	9	85*
CCc1cccc(NC(=O)Cc2ccc([N+](=O)[O-])cc2)c1	23	29	41*	52*
CC(C)c1ccc(NC(=S)Nc2ccc3cn[nH]c3c2)cc1	7	42*	1	3
CCc1ccc(NC2CC(=O)N(CCc3ccc(OC)c(OC)c3)C2=O)cc1 (stereo not given)	6	-3	-13	-7
COc1ccc(-c2nn3cnnc3s2)cc1OC	18	45*	12	129*
CCOC(=O)c1cc(-c2ccc(C)cc2)n(CCC(=O)NCCN(C)C)c1C	-10	-1	-1	4
CCN1c2ccccc2-c2nc3ccccc3n2C1c1cccs1 (stereo not given)	-33	-16	-15	-35
CCCSCCCNC(=O)CC1Oc2ccccc2NC1=O (stereo not given)	9	-7	-1	-19
CCOc1c(Br)cc(CNc2ncn[nH]2)cc1OC	16	0	12	-25
CCCc1nc2n[nH]c(N)c2c2c1CCCC2	16	0	15	-31
COc1ccccc1NC(=O)c1sc2ncn(Cc3cccc(C)c3)c(=O)c2c1C	6	100*	7	44*
COC(=O)c1[nH]c2cc(C)ccc2c1NC(=O)CN1CCc2cc(OC)c(OC)cc2C1	-1	4	-8	97*
Cc1ccc(-c2c(C)sc(NC(=O)C3C4CCC(O4)C3C(=O)O)c2C(=O)OC(C)C)cc1 (stereo not given)	-3	3	-7	107*
Cc1ccc(S(=O)(=O)NC(CC(=O)NCC2CCCO2)c2ccccc2)cc1 (stereo not given)	3	-7	-3	-3
CS(=O)(=O)c1ccc2nc(NC(=O)C3COc4ccccc4O3)sc2c1 (stereo not given)	17	18	3	156*
Cc1ccc(S(=O)(=O)CCC(=O)OCc2ccc(Cl)cc2)cc1	29	18	16	53*
CSc1nc(Sc2ccccc2)c2ccccc2n1	3	9	2	-18
Cc1cc(NC(=O)COC(=O)C2CCN(S(=O)(=O)c3ccc(Cl)cc3)CC2)no1	16	2	4	-13
COc1ccc(-c2nnc(NC(=O)c3cccs3)s2)c(OC)c1	5	-3	-18	27
COc1ccc(Br)c(OC)c1C(=O)NC(=O)Nc1nc(C)cc(C)n1	11	3	11	1
CCCN(Cc1cc2cc(C)ccc2[nH]c1=O)C(=O)c1cccc([N+](=O)[O-])c1	7	-3	2	-2
CC(C)NC(=O)CSc1nc(-c2ccccc2)cs1	26	40*	46*	21
COc1cc(C(=O)NC(=S)N(C)Cc2ccccc2)cc(OC)c1OC	26	19	101*	36
CSC1=C(C#N)C(=O)NC(c2ccc(Cl)cc2)S1 (stereo not given)	8	1	3	2
SMILES	FXIIa inh 1536	Thrombin inh	FXIa inh	KLK5 inh
Cc1nnc(NC(=O)c2c(F)c(F)c(F)c(F)c2F)s1	50*	17	11	33
CNC(=O)/C(C#N)=C/c1c(N(Cc2ccccc2)Cc2ccccc2)nc2c(C)cccn2c1=O	24	25	10	49*
CC(=O)c1ccc(N2CCN(S(=O)(=O)c3cccc(S(=O)(=O)N4CCOCC4)c3)CC2)cc1	47*	12	9	90*
Cc1ccc(Oc2nn[nH]n2)cc1	-9	-5	-11	-1
O=C(CN1C(=O)c2cccc3cccc(c23)C1=O)NCCN1CCOCC1	14	3	-4	-7
O=C(NC1CCCCC1)C1CCN(c2nnnn2-c2ccccc2)CC1	21	82*	27	28
CN(C)c1oc(-c2ccc(Cl)cc2)nc1S(=O)(=O)c1ccccc1	6	-3	6	-3
O=C(O)c1ccc(F)c(S(=O)(=O)Nc2ccccc2Cl)c1	0	18	2	86*
